≈ marks a conversion by molar mass, not a printed value.
Experiments:
Assay type in all cases: functional
[1] = tested on: Bacillus subtilis; experiment: Antibacterial activity against Bacillus subtilis ATCC 6633 after 24 hrs by MTT assay; settings: ATCC 6633, 24 h
Summary of the method: (§1)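 Broth microdilution MIC in MH medium; compounds from 50 mg/mL DMSO stock serially diluted in medium in microtitration plates. Inoculum about 10⁵ cfu/mL; incubated at 37 °C for 24 h. MIC read visually, then PBS containing 2 mg MTT/mL added per well; after 12 h further incubation at room temperature, OD read at 550 nm.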

[2] = tested on: Escherichia coli; experiment: Antibacterial activity against Escherichia coli ATCC 35218 after 24 hrs by MTT assay; settings: ATCC 35218, 24 h; summary of the method: as §1
[3] = tested on: Pseudomonas fluorescens; experiment: Antibacterial activity against Pseudomonas fluorescens ATCC 13525 after 24 hrs by MTT assay; settings: ATCC 13525, 24 h; summary of the method: as §1
[4] = tested on: Staphylococcus aureus; experiment: Antibacterial activity against Staphylococcus aureus ATCC 6538 after 24 hrs by MTT assay; settings: ATCC 6538, 24 h; summary of the method: as §1
[5] = tested on: Aspergillus niger; experiment: Antifungal activity against Aspergillus niger ATCC 16404 after 48 hrs by MTT assay; settings: ATCC 16404, 48 h
Summary of the method: (§2)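 MIC determined by serial dilution in RPMI-1640 medium in microtitration plates, compounds from 50 mg/mL DMSO stock. Fungal suspension about 10⁵ cfu/mL, incubated at 37 °C for 48 h. Visual MIC reading followed by addition of PBS with 2 mg MTT/mL; OD at 550 nm measured after 12 h at room temperature.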

[6] = tested on: Candida albicans; experiment: Antifungal activity against Candida albicans ATCC 10231 after 48 hrs by MTT assay; settings: ATCC 10231, 48 h; summary of the method: as §2
[7] = tested on: Trichophyton rubrum; experiment: Antifungal activity against Trichophyton rubrum ATCC 10218 after 48 hrs by MTT assay; settings: ATCC 10218, 48 h; summary of the method: as §2

| MIC [1] [µg/mL] | MIC [2] [µg/mL] | MIC [3] [µg/mL] | MIC [4] [µg/mL] | MIC [5] [µg/mL] | MIC [6] [µg/mL] | MIC [7] [µg/mL] | SMILES |
| --- | --- | --- | --- | --- | --- | --- | --- |
| > 50 | > 50 | > 50 | > 50 | > 50 | > 50 | > 50 | CCOC(=O)/C(=C\Nc1ccc(Cl)cc1Cl)c1ccc(Cl)cc1 |
| > 50 | > 50 | 1.5 (≈ 4.72 µM) | 0.5 (≈ 1.57 µM) | > 50 | > 50 | > 50 | CCOC(=O)/C(=C/Nc1ccc(O)cc1)c1ccc(Cl)cc1 |
| > 50 | > 50 | 36.3 (≈ 100 µM) | > 50 | > 50 | > 50 | > 50 | CCOC(=O)/C(=C\Nc1cc(OC)cc(OC)c1)c1ccc(Cl)cc1 |
| > 50 | 47.3 (≈ 140 µM) | > 50 | > 50 | > 50 | > 50 | > 50 | CCOC(=O)/C(=C\Nc1ccc(F)cc1F)c1ccc(Cl)cc1 |
| > 50 | > 50 | > 50 | 41.2 (≈ 129 µM) | > 50 | > 50 | > 50 | CCOC(=O)/C(=C/Nc1ccccc1F)c1ccc(Cl)cc1 |
| > 50 | > 50 | > 50 | > 50 | > 50 | > 50 | > 50 | CCOC(=O)/C(=C\Nc1cc(Cl)cc(Cl)c1)c1ccc(Cl)cc1 |
| 43.3 (≈ 88.4 µM) | 48.6 (≈ 99.3 µM) | 48.1 (≈ 98.2 µM) | 47.7 (≈ 97.4 µM) | > 50 | > 50 | > 50 | CCOC(=O)/C(=C\Nc1cc(Br)c(OC)c(Br)c1)c1ccc(Cl)cc1 |
| > 50 | > 50 | > 50 | 33.5 (≈ 70.4 µM) | > 50 | > 50 | > 50 | CCOC(=O)/C(=C\Nc1cc(Br)c(O)c(Br)c1)c1ccc(Cl)cc1 |
| > 50 | 48 (≈ 142 µM) | > 50 | 40.9 (≈ 121 µM) | > 50 | > 50 | > 50 | CCOC(=O)/C(=C/Nc1ccc(F)cc1F)c1ccc(Cl)cc1 |
| > 50 | 38.9 (≈ 122 µM) | 13.1 (≈ 41.2 µM) | 44.9 (≈ 141 µM) | > 50 | > 50 | > 50 | CCOC(=O)/C(=C\Nc1ccc(O)cc1)c1ccc(Cl)cc1 |
| > 50 | > 50 | 25.7 (≈ 69.3 µM) | 1.1 (≈ 2.97 µM) | > 50 | > 50 | > 50 | CCOC(=O)/C(=C/Nc1cc(Cl)cc(Cl)c1)c1ccc(Cl)cc1 |
| 49.8 (≈ 156 µM) | 43.4 (≈ 136 µM) | > 50 | > 50 | > 50 | > 50 | > 50 | CCOC(=O)/C(=C\Nc1ccc(F)cc1)c1ccc(Cl)cc1 |
| > 50 | > 50 | > 50 | 35.6 (≈ 111 µM) | > 50 | > 50 | > 50 | CCOC(=O)/C(=C/Nc1ccc(F)cc1)c1ccc(Cl)cc1 |
| > 50 | > 50 | 6.1 (≈ 12.5 µM) | 2.2 (≈ 4.49 µM) | > 50 | > 50 | > 50 | CCOC(=O)/C(=C/Nc1cc(Br)c(OC)c(Br)c1)c1ccc(Cl)cc1 |
| > 50 | > 50 | 7.1 (≈ 19.2 µM) | 12.3 (≈ 33.2 µM) | > 50 | > 50 | > 50 | CCOC(=O)/C(=C/Nc1ccc(Cl)cc1Cl)c1ccc(Cl)cc1 |
| > 50 | > 50 | 1.6 (≈ 4.42 µM) | 0.9 (≈ 2.49 µM) | > 50 | > 50 | > 50 | CCOC(=O)/C(=C/Nc1cc(OC)cc(OC)c1)c1ccc(Cl)cc1 |
| 48.2 (≈ 143 µM) | 13.5 (≈ 40 µM) | 31.5 (≈ 93.3 µM) | 1.9 (≈ 5.63 µM) | > 50 | > 50 | > 50 | CCOC(=O)/C(=C/Nc1cc(F)cc(F)c1)c1ccc(Cl)cc1 |

The remaining lines, values behind:

| SMILES | MIC [1] [µg/mL] | MIC [2] [µg/mL] | MIC [3] [µg/mL] | MIC [4] [µg/mL] | MIC [5] [µg/mL] | MIC [6] [µg/mL] | MIC [7] [µg/mL] |
| --- | --- | --- | --- | --- | --- | --- | --- |
| CCOC(=O)/C(=C/N1CCCc2ccccc21)c1ccc(Cl)cc1 | > 50 | > 50 | 38.5 (≈ 113 µM) | > 50 | > 50 | > 50 | > 50 |
| CCOC(=O)/C(=C/Nc1ccc(Br)cc1Br)c1ccc(Cl)cc1 | > 50 | > 50 | 4.5 (≈ 9.79 µM) | 8.2 (≈ 17.8 µM) | > 50 | > 50 | > 50 |
| CCOC(=O)/C(=C/N1CCCc2ccccc21)c1ccc(OC)cc1 | > 50 | > 50 | 41.5 (≈ 123 µM) | > 50 | > 50 | > 50 | > 50 |
| NC[C@H]1O[C@H](O[C@H]2[C@H](O)[C@@H](O[C@H]3O[C@H](CO)[C@@H](O)[C@H](N)[C@H]3O)[C@H](N)C[C@@H]2N)[C@H](O)[C@@H](O)[C@@H]1O [KANAMYCIN] | 0.39 (≈ 0.805 µM) | 3.9 (≈ 8.05 µM) | 3.9 (≈ 8.05 µM) | 1 (≈ 2.06 µM) |  |  |  |
| CCOC(=O)/C(=C/Nc1cc(Br)c(O)c(Br)c1)c1ccc(Cl)cc1 | > 50 | > 50 | 3.7 (≈ 7.78 µM) | 1 (≈ 2.1 µM) | > 50 | > 50 | > 50 |
| CCOC(=O)/C(=C\Nc1cc(Br)c(OCc2ccccc2)c(Br)c1)c1ccc(Cl)cc1 | > 50 | > 50 | > 50 | > 50 | > 50 | > 50 | > 50 |
| CCOC(=O)/C(=C/Nc1cc(Br)c(OCc2ccccc2)c(Br)c1)c1ccc(Cl)cc1 | > 50 | > 50 | 8.5 (≈ 15 µM) | 3.4 (≈ 6.01 µM) | > 50 | > 50 | > 50 |
| CCOC(=O)/C(=C\Nc1ccccc1F)c1ccc(Cl)cc1 | 46.6 (≈ 146 µM) | > 50 | 46 (≈ 144 µM) | > 50 | > 50 | > 50 | > 50 |
| CCOC(=O)/C(=C\Nc1cc(F)cc(F)c1)c1ccc(Cl)cc1 | > 50 | > 50 | > 50 | > 50 | > 50 | > 50 | > 50 |
| CC1(C)S[C@@H]2[C@H](NC(=O)Cc3ccccc3)C(=O)N2[C@H]1C(=O)O [PENICILLIN G] | 0.78 (≈ 2.33 µM) |  |  | 2 (≈ 5.98 µM) |  |  |  |
| CCOC(=O)/C(=C\Nc1ccc(Br)cc1Br)c1ccc(Cl)cc1 | > 50 | > 50 | 23.8 (≈ 51.8 µM) | 32.1 (≈ 69.8 µM) | > 50 | > 50 | > 50 |
| CC(=O)N1CCN(c2ccc(OCC3COC(Cn4ccnc4)(c4ccc(Cl)cc4Cl)O3)cc2)CC1 (stereo unspecified) [KETOCONAZOLE] |  |  |  |  | 7.8 (≈ 14.7 µM) | 3.9 (≈ 7.34 µM) | 3.9 (≈ 7.34 µM) |

— ChEMBL document CHEMBL1156708, “Enamines as novel antibacterials and their structure-activity relationships” (2008)
